Reference: ChEMBL document CHEMBL1138529, “Efficacy, pharmacokinetics, and metabolism of tetrahydroquinoline inhibitors of Plasmodium falciparum protein farnesyltransferase” (Antimicrob Agents Chemother, 2007)

What was measured:
[1] = system: Plasmodium falciparum; assay: Antiplasmodial activity against Plasmodium falciparum by [3H]hypoxanthine uptake; type: functional; conditions: read-out: ED50 (the source's name)
Procedure, shortened: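 Asynchronous P. falciparum (3D7 or K1) in RPMI 1640 with 20% heat-inactivated human A+ plasma, 0.5% parasitemia and 0.5% hematocrit; compound serially diluted, top final 5 μM, 48 h at 37°C under 5% CO2/5% O2/90% N2, then [8-3H]hypoxanthine 0.3 μCi added for 24 h.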

[2] = Inhibition of Plasmodium falciparum protein farnesyltransferase by SPA method
[3] = Permeability from apical to basolateral side in human Caco-2 cells; type: ADME, cell-based; conditions: read-out: permeability
[4] = system: Mus musculus; assay: Toxicity in BALB/c mouse at 50 mg/kg, po; type: organism-based; set-up: dose 50 mg/kg, route oral; conditions: in vivo
[5] = system: Rattus norvegicus; assay: Toxicity in Sprague-Dawley rat at 50 mg/kg, po; type: organism-based; set-up: dose 50 mg/kg, route oral; conditions: in vivo
Procedure, shortened: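 Female Sprague-Dawley rats, 10-12 weeks, three per group. 50 mg/kg oral gavage in 3% EtOH-7% Tween 80-90% normal saline. Saphenous vein plasma sampled over time, and animals observed for adverse reactions.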

[6] = system: Mus musculus; assay: Plasma concentration in BALB/c mouse at 50 mg/kg, po; type: ADME, organism-based; set-up: dose 50 mg/kg, route oral; conditions: in vivo
Procedure, shortened: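 Female BALB/c mice, 8-10 weeks, three per group. Single 50 mg/kg oral gavage in 3% EtOH-7% Tween 80-90% normal saline. Plasma collected by tail bleed at set times, frozen at −20°C, acetonitrile-extracted with internal standard, quantified by LC/MS.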

[7] = Permeability from basolateral to apical side in human Caco-2 cells; type: ADME, cell-based; conditions: read-out: permeability
Procedure, shortened: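 Caco-2 clone TC7 grown on laminin-coated porous inserts and used 19-21 days after seeding; integrity checked by TEER and [3H]mannitol flux. Monolayers equilibrated 30 min at 37°C in HBSS/5 mM HEPES pH 7.4. Compound at 50 μM final added to basolateral donor side. Apical receiver sampled at 60 min, 37°C with shaking; LC/MS; Papp calculated from 60-min concentrations.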

Structure (SMILES) | EC50 [1] | IC50 [2] | Papp A→B [3] | concentration [6] | Papp B→A [7] | Activity [4] | Activity [5]
CCNC(=O)N1CCC(CN(C2Cc3cc(C#N)ccc3N(Cc3cncn3C)C2)S(=O)(=O)c2ccccn2)CC1 (stereo unspecified) | 13 nM | 0.8 nM | 0.6 ×10⁻⁶ cm/s |  |  | Non-toxic | Non-toxic
Cn1cncc1CN1CC(N(CC2CCN(C(=O)CC(F)(F)F)CC2)S(=O)(=O)c2ccccn2)Cc2cc(C#N)ccc21 (stereo unspecified) | 18 nM | 0.6 nM | 0.5 ×10⁻⁶ cm/s |  |  | Non-toxic | Non-toxic
CC(C)S(=O)(=O)N1CCC(CN(C2Cc3cc(C#N)ccc3N(Cc3cncn3C)C2)S(=O)(=O)c2ccccn2)CC1 (stereo unspecified) | 62 nM | 0.5 nM | 0.1 ×10⁻⁶ cm/s |  |  | Non-toxic | Non-toxic
Cn1cnc(S(=O)(=O)N(Cc2cccc(-n3cccc3)c2)C2Cc3cc(C#N)ccc3N(Cc3cncn3C)C2)c1 (stereo unspecified) |  |  | 0.2 ×10⁻⁶ cm/s | 1100 nM | 52.1 ×10⁻⁶ cm/s | Non-toxic | 
CCCC(=O)N1CCC(CN(C2Cc3cc(C#N)ccc3N(Cc3cncn3C)C2)S(=O)(=O)c2ccccn2)CC1 (stereo unspecified) | 17 nM | 0.6 nM | 0.5 ×10⁻⁶ cm/s |  |  | Non-toxic | Non-toxic
CC(C)NCC(O)COc1cccc2ccccc12 (stereo unspecified) [PROPRANOLOL] |  |  | 28.9 ×10⁻⁶ cm/s |  | 83.4 ×10⁻⁶ cm/s |  | 
CC(C)NC(=O)N1CCC(CN(C2Cc3cc(C#N)ccc3N(Cc3cncn3C)C2)S(=O)(=O)c2ccccn2)CC1 (stereo unspecified) | 13 nM | 0.8 nM | 0.6 ×10⁻⁶ cm/s |  |  | Non-toxic | Non-toxic
CNC(=C[N+](=O)[O-])NCCSCc1ccc(CN(C)C)o1 [RANITIDINE] |  |  | 0.3 ×10⁻⁶ cm/s |  | 5.6 ×10⁻⁶ cm/s |  | 
Cn1cncc1CN1CC(N(Cc2ccc(S(C)(=O)=O)cc2)S(=O)(=O)c2ccccn2)Cc2cc(C#N)ccc21 (stereo unspecified) |  |  | 0.2 ×10⁻⁶ cm/s | 150 nM | 50.1 ×10⁻⁶ cm/s | Non-toxic | 
Cn1cncc1CN1CC(N(CC2CCN(C(=O)c3ccccc3)CC2)S(=O)(=O)c2ccccn2)Cc2cc(C#N)ccc21 (stereo unspecified) | 18 nM | 0.6 nM | 0.5 ×10⁻⁶ cm/s |  |  | Non-toxic | Non-toxic
Cn1cnc(S(=O)(=O)N(Cc2ccccn2)C2Cc3cc(C#N)ccc3N(Cc3cncn3C)C2)c1 (stereo unspecified) |  |  | 0.2 ×10⁻⁶ cm/s | 1000 nM | 23.9 ×10⁻⁶ cm/s | Non-toxic | 
Cn1cncc1CN1CC(N(CC2CCN(C(=O)C3CCCC3)CC2)S(=O)(=O)c2ccccn2)Cc2cc(C#N)ccc21 (stereo unspecified) | 18 nM | 0.6 nM | 0.5 ×10⁻⁶ cm/s |  |  | Non-toxic | Non-toxic
CCS(=O)(=O)N1CCC(CN(C2Cc3cc(C#N)ccc3N(Cc3cncn3C)C2)S(=O)(=O)c2ccccn2)CC1 (stereo unspecified) | 62 nM | 0.5 nM | 0.1 ×10⁻⁶ cm/s |  |  | Non-toxic | Non-toxic
CC(=O)N1CCC(CN(C2Cc3cc(C#N)ccc3N(Cc3cncn3C)C2)S(=O)(=O)c2ccccn2)CC1 (stereo unspecified) | 12 nM | 0.6 nM | 0.5 ×10⁻⁶ cm/s |  |  | Non-toxic | Non-toxic
Cn1cnc(S(=O)(=O)N(CCn2cccc2)C2Cc3cc(C#N)ccc3N(Cc3cncn3C)C2)c1 (stereo unspecified) |  |  | 0.3 ×10⁻⁶ cm/s | 800 nM | 53 ×10⁻⁶ cm/s | Non-toxic | 
Cn1cnc(S(=O)(=O)N2CCC(CN(C3Cc4cc(C#N)ccc4N(Cc4cncn4C)C3)S(=O)(=O)c3ccccn3)CC2)c1 (stereo unspecified) | 62 nM | 0.5 nM | 0.1 ×10⁻⁶ cm/s |  |  | Non-toxic | Non-toxic
CN(C)C(=O)N1CCC(CN(C2Cc3cc(C#N)ccc3N(Cc3cncn3C)C2)S(=O)(=O)c2ccccn2)CC1 (stereo unspecified) | 13 nM | 0.8 nM | 0.6 ×10⁻⁶ cm/s |  |  | Non-toxic | Non-toxic
Cn1cncc1CN1CC(N(CC2CCN(C(=O)c3ccco3)CC2)S(=O)(=O)c2ccccn2)Cc2cc(C#N)ccc21 (stereo unspecified) | 18 nM | 0.6 nM | 0.5 ×10⁻⁶ cm/s |  |  | Non-toxic | Non-toxic
Cn1cncc1CN1CC(N(CC(=O)NC(C)(C)C)S(=O)(=O)c2ccccn2)Cc2cc(C#N)ccc21 (stereo unspecified) | 85 nM | 1 nM |  |  |  |  | 
CC(C)C(=O)N1CCC(CN(C2Cc3cc(C#N)ccc3N(Cc3cncn3C)C2)S(=O)(=O)c2ccccn2)CC1 (stereo unspecified) | 14 nM | 0.6 nM | 0.5 ×10⁻⁶ cm/s |  |  | Non-toxic | Non-toxic
Cn1cncc1CN1CC(N(CC2CCN(S(C)(=O)=O)CC2)S(=O)(=O)c2ccccn2)Cc2cc(C#N)ccc21 (stereo unspecified) | 62 nM | 0.5 nM | 0.1 ×10⁻⁶ cm/s |  |  | Non-toxic | Non-toxic
Cn1cncc1CN1CC(N(CC2CCN(C(=O)c3ccc(Cl)cc3)CC2)S(=O)(=O)c2ccccn2)Cc2cc(C#N)ccc21 (stereo unspecified) | 18 nM | 0.6 nM | 0.5 ×10⁻⁶ cm/s |  |  | Non-toxic | Non-toxic

More lines, main results first:

EC50 [1] | IC50 [2] | Papp A→B [3] | concentration [6] | Papp B→A [7] | Structure (SMILES) | Activity [4] | Activity [5]
16 nM | 0.6 nM | 0.5 ×10⁻⁶ cm/s |  |  | Cn1cncc1CN1CC(N(CC2CCN(C(=O)CC(C)(C)C)CC2)S(=O)(=O)c2ccccn2)Cc2cc(C#N)ccc21 (stereo unspecified) | Non-toxic | Non-toxic
18 nM | 0.6 nM | 0.5 ×10⁻⁶ cm/s |  |  | Cn1cncc1CN1CC(N(CC2CCN(C(=O)C3CC3)CC2)S(=O)(=O)c2ccccn2)Cc2cc(C#N)ccc21 (stereo unspecified) | Non-toxic | Non-toxic
> 5 nM | > 50 nM |  |  |  | Cn1cncc1CN1CC(N(CC(=O)NC(C)(C)C)S(=O)(=O)c2ccncc2)Cc2cc(C#N)ccc21 (stereo unspecified) |  | 
13 nM | 0.8 nM | 0.6 ×10⁻⁶ cm/s |  |  | Cn1cncc1CN1CC(N(CC2CCN(C(=O)Nc3ccc(Br)cc3)CC2)S(=O)(=O)c2ccccn2)Cc2cc(C#N)ccc21 (stereo unspecified) | Non-toxic | Non-toxic
13 nM | 0.8 nM | 0.6 ×10⁻⁶ cm/s |  |  | Cn1cncc1CN1CC(N(CC2CCN(C(=O)NC(C)(C)C)CC2)S(=O)(=O)c2ccccn2)Cc2cc(C#N)ccc21 (stereo unspecified) | Non-toxic | Non-toxic
 |  | 2.3 ×10⁻⁶ cm/s | 9800 nM | 12.1 ×10⁻⁶ cm/s | Cn1cncc1CN1CC(N(Cc2cccc(-n3cccc3)c2)S(=O)(=O)c2ccccn2)Cc2cc(C#N)ccc21 (stereo unspecified) | Non-toxic | 
13 nM | 0.6 nM | 0.5 ×10⁻⁶ cm/s |  |  | CCC(=O)N1CCC(CN(C2Cc3cc(C#N)ccc3N(Cc3cncn3C)C2)S(=O)(=O)c2ccccn2)CC1 (stereo unspecified) | Non-toxic | Non-toxic
 |  | 0.1 ×10⁻⁶ cm/s |  | 41.9 ×10⁻⁶ cm/s | CC[C@]1(O)C[C@@H]2CN(CCc3c([nH]c4ccccc34)[C@@](C(=O)OC)(c3cc4c(cc3OC)N(C)[C@H]3[C@@](O)(C(=O)OC)[C@H](OC(C)=O)[C@]5(CC)C=CCN6CC[C@]43[C@@H]65)C2)C1 [VINBLASTINE] |  | 
18 nM | 0.6 nM | 0.5 ×10⁻⁶ cm/s |  |  | C=C(C)C(=O)N1CCC(CN(C2Cc3cc(C#N)ccc3N(Cc3cncn3C)C2)S(=O)(=O)c2ccccn2)CC1 (stereo unspecified) | Non-toxic | Non-toxic
62 nM | 0.5 nM | 0.1 ×10⁻⁶ cm/s |  |  | Cn1cncc1CN1CC(N(CC2CCN(S(=O)(=O)c3ccccc3)CC2)S(=O)(=O)c2ccccn2)Cc2cc(C#N)ccc21 (stereo unspecified) | Non-toxic | Non-toxic
13 nM | 0.8 nM | 0.6 ×10⁻⁶ cm/s |  |  | Cn1cncc1CN1CC(N(CC2CCN(C(=O)N3CCCCC3)CC2)S(=O)(=O)c2ccccn2)Cc2cc(C#N)ccc21 (stereo unspecified) | Non-toxic | Non-toxic
 |  | 8 ×10⁻⁶ cm/s | 15000 nM | 67.1 ×10⁻⁶ cm/s | Cc1noc(C)c1CN(C1Cc2cc(C#N)ccc2N(Cc2cncn2C)C1)S(=O)(=O)c1ccccn1 (stereo unspecified) | Non-toxic | 
15 nM | 0.6 nM | 0.5 ×10⁻⁶ cm/s |  |  | Cn1cncc1CN1CC(N(CC2CCN(C(=O)C(C)(C)C)CC2)S(=O)(=O)c2ccccn2)Cc2cc(C#N)ccc21 (stereo unspecified) | Non-toxic | Non-toxic
18 nM | 0.6 nM | 0.5 ×10⁻⁶ cm/s |  |  | Cn1cncc1CN1CC(N(CC2CCN(C(=O)CNC(=O)OC(C)(C)C)CC2)S(=O)(=O)c2ccccn2)Cc2cc(C#N)ccc21 (stereo unspecified) | Non-toxic | Non-toxic
18 nM | 0.6 nM | 0.5 ×10⁻⁶ cm/s |  |  | Cn1cncc1CN1CC(N(CC2CCN(C(=O)c3cccs3)CC2)S(=O)(=O)c2ccccn2)Cc2cc(C#N)ccc21 (stereo unspecified) | Non-toxic | Non-toxic
13 nM | 0.8 nM | 0.6 ×10⁻⁶ cm/s |  |  | Cn1cncc1CN1CC(N(CC2CCN(C(=O)N3CCCC3)CC2)S(=O)(=O)c2ccccn2)Cc2cc(C#N)ccc21 (stereo unspecified) | Non-toxic | Non-toxic
2.7 nM | 10 nM |  |  |  | Cn1cncc1CN1CC(N(CC(=O)NC(C)(C)C)S(=O)(=O)c2cccnc2)Cc2cc(C#N)ccc21 (stereo unspecified) |  | 
